Measurements: ChEMBL document CHEMBL3877338, “Antiparasitic Lead Discovery: Toward Optimization of a Chemotype with Activity Against Multiple Protozoan Parasites” (ACS Med Chem Lett, 2017)
Converted amounts (≈) assume the structure as drawn.

Experiments:
[1] = Cytotoxicity against human HepG2 cells assessed as reduction in cell viability after 48 hrs by MTT assay; type: toxicity, cell-based; details: read-out: TC50
Outline: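 HepG2 cells in supplemented MEM, 9570/well, plated overnight at 37 °C. Twelve 1.6-fold dilutions in duplicate, 57–10,000 ng/mL, for 48 h; mefloquine plate control. MTT added for 1 h at room temperature in the dark, formazan dissolved in acidified isopropanol, absorbance read. IC50 by sigmoidal variable-slope nonlinear regression.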

Leishmania major = assay: Antileishmanial activity against luciferase-expressing Leishmania major amastigotes infected in mouse RAW264.7 cells after 96 hrs by luminescence assay; type: functional, cell-based; details: RAW264.7, 96 h
Outline: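 RAW 264.7 macrophages, 10,000/well, 24 h at 37 °C, then infected overnight with luciferase-expressing L. major promastigotes (100,000/well) and washed three times. Twelve two-fold dilutions in duplicate, final […]–10,000 ng/mL. 96 h at 37 °C, 5% CO2, then luciferin 30 min in the dark and luminescence read. IC50 by sigmoidal variable-slope nonlinear regression.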

[2] = test system: Trypanosoma brucei brucei; assay: Antitrypanosomal activity against Trypanosoma brucei brucei 427 bloodstream forms after 48 hrs by presto blue dye based fluorescence assay; type: functional; details: Trypanosoma brucei, 427, 48 h
[3] = Cytotoxicity against […] cells assessed as reduction in cell viability after 96 hrs by presto blue assay; type: toxicity; details: read-out: TC50
Outline: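 NIH 3T3 cells in phenol red-free DMEM with 2% FBS, 5×10^4/well, left 2 h to attach, then exposed to compound 96 h at 37 °C, 5% CO2. PrestoBlue added for 4 h, fluorescence read at ex 530/em 590 nm.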

Trypanosoma cruzi = assay: Antitrypanosomal activity against Trypanosoma cruzi Tulahuen amastigotes infected in […] cells after 96 hrs by chlorophenol red-beta-D-galactopyranoside based assay; details: NIH3T3, 96 h
[4] = Protein binding in human plasma; type: ADME, cell-free
[5] = Lipophilicity, log D of the compound at pH 7.4; type: physicochemical; details: buffer
[6] = Thermodynamic aqueous solubility of the compound; type: physicochemical; details: buffer; read-out: Therm_solubility
[7] = Intrinsic clearance in human liver microsomes; type: ADME
[8] = Intrinsic clearance in rat hepatocytes assessed per million cells; type: ADME, cell-based, Hepatocyte
[9] = Ratio of drug level in BALB/c mouse brain to plasma at 10 mg/kg, ip administered as single dose at 0.25 hrs post dose by LC-MS/MS analysis; type: ADME, organism-based
Outline: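 Female BALB/c mice, 8–12 weeks, single 10 mg/kg i.p. dose (10 mL/kg) in NMP/solutol HS/saline solution. Three mice per time point. Plasma (K2EDTA) and brain collected; brain washed in PBS and homogenized in PBS pH 7.4 to three times its weight. Protein precipitation with acetonitrile, then LC-MS/MS (LLOQ 1.04 ng/mL plasma, 2.08 ng/mL brain). Non-compartmental analysis.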

[10] = Fraction unbound in human plasma; type: ADME, cell-free

SMILES: Fc1cccc(COc2ccc(Nc3ncnc4ccc(-c5cccc(N6CCOCC6)c5)cc34)cc2Cl)c1
- CC50 at 48 h [1]: > 20 µM

SMILES: O=S(=O)(c1ccc(-c2ccc3ncnc(Nc4ccc(OCc5cccc(F)c5)cc4)c3c2)cc1)N1CCOCC1
- CC50 at 48 h [1]: > 20 µM

SMILES: Cc1cnc(Nc2ccnc3ccc(-c4ccc(S(=O)(=O)N5CCOCC5)cc4)cc23)s1
- EC50 (Leishmania major): 1.2 µM
- EC50 [2]: 1.6 µM
- CC50 at 48 h [1]: > 20 µM
- CC50 at 96 h [3]: > 20 µM
- EC50 (Trypanosoma cruzi): 6.1 µM

SMILES: COc1ccc(Nc2ccnc3ccc(-c4ccc(S(=O)(=O)N5CCOCC5)cc4)cc23)cc1C
- EC50 (Leishmania major): 5.7 µM
- EC50 [2]: 0.31 µM
- CC50 at 48 h [1]: 9 µM
- CC50 at 96 h [3]: 15 µM
- EC50 (Trypanosoma cruzi): 3.6 µM

SMILES: CCOCCOc1ccnc2ccc(-c3ccc(S(=O)(=O)N4CCOCC4)cc3)cc12
- EC50 (Leishmania major): > 20 µM
- EC50 [2]: 0.71 µM
- CC50 at 48 h [1]: > 20 µM
- EC50 (Trypanosoma cruzi): > 20 µM

SMILES: Cc1nnc(Nc2ccnc3ccc(-c4ccc(S(=O)(=O)N5CCOCC5)cc4)cc23)nc1C
- EC50 (Leishmania major): > 20 µM
- EC50 [2]: 3.1 µM
- CC50 at 48 h [1]: > 20 µM
- CC50 at 96 h [3]: > 20 µM
- EC50 (Trypanosoma cruzi): > 20 µM

SMILES: O=S(=O)(c1ccc(-c2ccc3nccc(Nc4ccncc4)c3c2)cc1)N1CCOCC1
- EC50 (Leishmania major): > 20 µM
- EC50 [2]: 0.11 µM
- CC50 at 48 h [1]: > 20 µM
- CC50 at 96 h [3]: > 20 µM
- EC50 (Trypanosoma cruzi): > 20 µM

SMILES: Cc1noc(C)c1Nc1ccnc2ccc(-c3ccc(S(=O)(=O)N4CCOCC4)cc3)cc12
- EC50 (Leishmania major): > 20 µM
- EC50 [2]: 6.6 µM
- CC50 at 48 h [1]: > 20 µM
- CC50 at 96 h [3]: > 20 µM
- EC50 (Trypanosoma cruzi): > 20 µM

SMILES: O=S(=O)(c1ccc(-c2ccc3nccc(Nc4ccncn4)c3c2)cc1)N1CCOCC1
- EC50 (Leishmania major): > 20 µM
- EC50 [2]: 0.024 µM
- CC50 at 48 h [1]: > 20 µM
- CC50 at 96 h [3]: > 20 µM
- PPB [4]: 95.6%
- logD [5]: 3.3
- solubility thermodynamic [6]: 1.4 µM (≈ 0.627 µg/mL)
- CLH [7]: 207.5 µL/min/mg
- CLH [8]: 31.5 µL/min
- BPR [9]: 0.01
- EC50 (Trypanosoma cruzi): > 20 µM

SMILES: N#Cc1cnc(Nc2ccnc3ccc(-c4ccc(S(=O)(=O)N5CCOCC5)cc4)cc23)cn1
- EC50 (Leishmania major): > 20 µM
- EC50 [2]: 7.9 µM
- CC50 at 48 h [1]: > 20 µM
- CC50 at 96 h [3]: > 20 µM
- EC50 (Trypanosoma cruzi): > 20 µM

SMILES: O=S(=O)(c1ccc(-c2ccc3nccc(Nc4cnccn4)c3c2)cc1)N1CCOCC1
- EC50 (Leishmania major): > 20 µM
- EC50 [2]: > 20 µM
- CC50 at 48 h [1]: > 20 µM
- CC50 at 96 h [3]: > 20 µM
- EC50 (Trypanosoma cruzi): > 20 µM

SMILES: O=S(=O)(c1ccc(-c2ccc3nccc(Nc4ccccc4)c3c2)cc1)N1CCOCC1
- EC50 (Leishmania major): 7.1 µM
- EC50 [2]: 0.98 µM
- CC50 at 48 h [1]: > 20 µM
- CC50 at 96 h [3]: > 20 µM
- EC50 (Trypanosoma cruzi): 6.2 µM

SMILES: Cc1cc(Nc2ccnc3ccc(-c4ccc(S(=O)(=O)N5CCOCC5)cc4)cc23)on1
- EC50 (Leishmania major): > 20 µM
- EC50 [2]: 1.1 µM
- CC50 at 48 h [1]: > 20 µM
- CC50 at 96 h [3]: > 20 µM
- EC50 (Trypanosoma cruzi): 7.6 µM

SMILES: Cc1cc(Nc2ccnc3ccc(-c4ccc(S(=O)(=O)N5CCOCC5)cc4)cc23)sn1
- EC50 (Leishmania major): 4.5 µM
- EC50 [2]: 0.072 µM
- CC50 at 48 h [1]: > 20 µM
- CC50 at 96 h [3]: > 20 µM
- EC50 (Trypanosoma cruzi): 3.9 µM

SMILES: O=S(=O)(c1ccc(-c2ccc3nccc(Nc4cccnc4)c3c2)cc1)N1CCOCC1
- EC50 (Leishmania major): > 20 µM
- EC50 [2]: 3.8 µM
- CC50 at 48 h [1]: > 20 µM
- CC50 at 96 h [3]: > 20 µM
- EC50 (Trypanosoma cruzi): > 20 µM

SMILES: COc1ccc(Nc2ccnc3ccc(-c4ccc(S(=O)(=O)N5CCOCC5)cc4)cc23)cc1Cl
- EC50 (Leishmania major): 5.3 µM
- EC50 [2]: 1.7 µM
- CC50 at 48 h [1]: > 20 µM
- CC50 at 96 h [3]: > 20 µM
- EC50 (Trypanosoma cruzi): 7.2 µM

SMILES: O=[N+]([O-])c1ccc(Nc2ccnc3ccc(-c4ccc(S(=O)(=O)N5CCOCC5)cc4)cc23)cn1
- EC50 (Leishmania major): 5.8 µM
- EC50 [2]: 3.2 µM
- CC50 at 48 h [1]: > 20 µM
- CC50 at 96 h [3]: > 20 µM
- EC50 (Trypanosoma cruzi): > 20 µM

SMILES: O=S(=O)(c1ccc(-c2ccc3nccc(Nc4ccnnc4)c3c2)cc1)N1CCOCC1
- EC50 (Leishmania major): > 20 µM
- EC50 [2]: > 20 µM
- CC50 at 48 h [1]: > 20 µM
- CC50 at 96 h [3]: > 20 µM
- EC50 (Trypanosoma cruzi): > 20 µM

SMILES: O=S(=O)(c1ccc(-c2ccc3nccc(Nc4cncs4)c3c2)cc1)N1CCOCC1
- EC50 (Leishmania major): 5.4 µM
- EC50 [2]: 1.2 µM
- CC50 at 48 h [1]: > 20 µM
- CC50 at 96 h [3]: > 20 µM
- EC50 (Trypanosoma cruzi): > 20 µM

SMILES: O=S(=O)(c1ccc(-c2ccc3nccc(Nc4ccc(OCc5cccc(F)c5)cc4)c3c2)cc1)N1CCOCC1
- EC50 (Leishmania major): 1.2 µM
- EC50 [2]: 0.37 µM
- CC50 at 48 h [1]: > 5 µM
- solubility thermodynamic [6]: 2 µM (≈ 1.14 µg/mL)
- Fu [10]: < 0.1%
- CLH [7]: 98 µL/min/mg
- CLH [8]: 19 µL/min
- EC50 (Trypanosoma cruzi): 2.8 µM

SMILES: O=S(=O)(c1ccc(-c2ccc3nccc(Nc4ncc(Cl)cn4)c3c2)cc1)N1CCOCC1
- EC50 (Leishmania major): 0.37 µM
- EC50 [2]: 3.8 µM
- CC50 at 48 h [1]: > 20 µM
- CC50 at 96 h [3]: > 20 µM
- PPB [4]: 99.6%
- solubility thermodynamic [6]: 1 µM (≈ 0.482 µg/mL)
- EC50 (Trypanosoma cruzi): > 20 µM

SMILES: O=S(=O)(c1ccc(-c2ccc3nccc(Nc4nnc(C5CC5)s4)c3c2)cc1)N1CCOCC1
- EC50 (Leishmania major): 2 µM
- EC50 [2]: 4.7 µM
- CC50 at 48 h [1]: > 20 µM
- CC50 at 96 h [3]: > 20 µM
- EC50 (Trypanosoma cruzi): > 20 µM

SMILES: Cc1cnnc(Nc2ccnc3ccc(-c4ccc(S(=O)(=O)N5CCOCC5)cc4)cc23)c1
- EC50 (Leishmania major): > 20 µM
- EC50 [2]: 2 µM
- CC50 at 48 h [1]: > 20 µM
- CC50 at 96 h [3]: > 20 µM
- EC50 (Trypanosoma cruzi): > 20 µM

SMILES: O=S(=O)(c1ccc(-c2ccc3nccc(Nc4ccccn4)c3c2)cc1)N1CCOCC1
- EC50 (Leishmania major): > 20 µM
- EC50 [2]: 4.5 µM
- CC50 at 48 h [1]: > 20 µM
- CC50 at 96 h [3]: > 20 µM
- EC50 (Trypanosoma cruzi): 16 µM

SMILES: CCc1nnc(Nc2ccnc3ccc(-c4ccc(S(=O)(=O)N5CCOCC5)cc4)cc23)s1
- EC50 (Leishmania major): 3.1 µM
- EC50 [2]: 4.2 µM
- CC50 at 48 h [1]: > 20 µM
- CC50 at 96 h [3]: > 20 µM
- EC50 (Trypanosoma cruzi): > 20 µM

SMILES: O=S(=O)(c1ccc(-c2ccc3ncccc3c2)cc1)N1CCOCC1
- EC50 (Leishmania major): > 20 µM
- EC50 [2]: > 20 µM
- CC50 at 48 h [1]: > 20 µM
- CC50 at 96 h [3]: > 20 µM
- EC50 (Trypanosoma cruzi): > 20 µM

SMILES: CCn1nccc1Nc1ccnc2ccc(-c3ccc(S(=O)(=O)N4CCOCC4)cc3)cc12
- EC50 (Leishmania major): > 20 µM
- EC50 [2]: 2.5 µM
- CC50 at 48 h [1]: > 20 µM
- CC50 at 96 h [3]: > 20 µM
- EC50 (Trypanosoma cruzi): > 20 µM

SMILES: O=S(=O)(c1ccc(-c2ccc3nccc(Nc4ccc5[nH]nnc5c4)c3c2)cc1)N1CCOCC1
- EC50 (Leishmania major): > 20 µM
- EC50 [2]: 16 µM
- CC50 at 48 h [1]: > 20 µM
- CC50 at 96 h [3]: > 20 µM
- EC50 (Trypanosoma cruzi): > 20 µM

SMILES: COc1ncc(Nc2ccnc3ccc(-c4ccc(S(=O)(=O)N5CCOCC5)cc4)cc23)cn1
- EC50 (Leishmania major): > 20 µM
- EC50 [2]: 5.6 µM
- CC50 at 48 h [1]: > 20 µM
- CC50 at 96 h [3]: > 20 µM
- EC50 (Trypanosoma cruzi): > 20 µM

SMILES: CS(=O)(=O)CCNCc1ccc(-c2ccc3ncnc(Nc4ccc(OCc5cccc(F)c5)c(Cl)c4)c3c2)o1 [LAPATINIB]
- CC50 at 48 h [1]: > 20 µM
